# Source: paper PMC11911394 (Nature Communications, 2025)
# Columns and labels:
# nirFAST [1] = test: Characterization of nirFAST with prototypical FAST; type: physicochemical; conditions: fluorogen bound to nirFAST
# Procedure, shortened: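 His-tag-purified protein came from E. coli BL21(DE3) or Rosetta(DE3)pLysS, induced overnight with 1 mM IPTG at 16 °C and isolated on Ni-NTA. Spectra were recorded in PBS pH 7.4 at 25 °C on a plate reader. Quantum yield was measured in 96-well plates against a reference fluorogen:protein complex. Protein was 40 µM, with fluorogen usually 6 to 0.375 µM, giving >99% complex.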
# [2] = type: physicochemical; conditions: exciting with red light
# Procedure, shortened: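 Steady-state UV-Vis absorption and fluorescence spectra were recorded on a plate reader in PBS pH 7.4 at 25 °C.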
# HeLa cells = test: Cell viability assay; type: cell-based; conditions: at the dose used for imaging; HeLa and HEK293T (Supplementary Fig. 8)
# Procedure, shortened: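 HeLa cells were grown in MEM with phenol red, Glutamax I, 1 mM sodium pyruvate, 1% non-essential amino acids, 10% FBS and 1% penicillin–streptomycin at 37 °C and 5% CO₂. They were exposed to fluorogen at the indicated concentrations for 24 h. Viability was read as CellTiter-Glo luminescence on a plate reader, per kit protocol.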
# nirFAST [3] = test: nirFAST labeling kinetics in live HeLa cells; type: cell-based; conditions: 10 µM fluorogen
# zebrafish larvae = test: Imaging of injected nirFAST-expressing HEK293T cells in zebrafish larvae; type: in vivo, zebrafish (Danio rerio); conditions: zebrafish larvae 4 dpf, 45 min of treatment
# Procedure, shortened: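 HEK293T cells were transfected with a nirFAST-P2A-EGFP plasmid and, after 24 h, suspended at 10,000,000 cells/mL in serum-free DMEM. About 5–10 nL was microinjected near the heart of 2 dpf nacre larvae anesthetized with 0.02% MS-222. Larvae were raised at 28 °C, and green-positive ones were chosen. At 4 dpf they were incubated 45 min with fluorogen, anesthetized, mounted laterally in 0.8% low-melt agarose and imaged confocally.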
# [4] = tested on: LAMP1–mCherry–FIREtag and nir-FIREmate–KIF17; test: nirCATCHFIRE control of lysosome positioning; type: cell-based; conditions: HeLa cells co-expressing LAMP1–mCherry–FIREtag and nir-FIREmate–KIF17
smiles,measurement,setting,value
"Cc1cc(/C=C2\SC(=S)NC2=O)c(C)cc1O [HBR-2,5DM]",fluorescence activation by nirFAST,nirFAST [1],failed to activate efficiently the fluorescence
"Cc1cc(/C=C2\SC(=S)NC2=O)cc(C)c1O [HBR-3,5DM]",FQY of assembly with nirFAST,nirFAST [1],37%
"COc1cc(/C=C2\SC(=S)NC2=O)cc(OC)c1O [HBR-3,5DOM]",FQY of assembly with nirFAST,nirFAST [1],24%
Cc1cc(/C=C2\SC(=S)NC2=O)ccc1O [HMBR],fluorescence activation by nirFAST,nirFAST [1],failed to activate efficiently the fluorescence
"COc1cc(/C=C/C=C2\SC(=S)NC2=O)cc(OC)c1O [HPAR-3,5DOM, (Z)-5-((E)-3-(4-hydroxy-3,5-dimethoxyphenyl)allylidene)-2-thioxothiazolidin-4-one]",fluorescence of free fluorogen,[2],completely non-fluorescent
same,toxicity for mammalian cells,HeLa cells,non-toxic
same,time to complete labeling of nirFAST after fluorogen addition,nirFAST [3],complete within twenty seconds
same,detection of nirFAST-expressing HEK293T cells in larvae,zebrafish larvae,efficiently detected
same,effect on lysosome positioning,[4],displacement of lysosomes from the perinuclear region to the cell periphery
